Numbering of substitutions follows the chain as printed. Active and inactive are the calls of the source. The calls are words filed in the database; no cut-off is given here.

For experiment [1], the target named is T1, Aldo-keto reductase family 1 member C1 (Homo sapiens) (UniProt Q04828).
T1 sequence (whole entry): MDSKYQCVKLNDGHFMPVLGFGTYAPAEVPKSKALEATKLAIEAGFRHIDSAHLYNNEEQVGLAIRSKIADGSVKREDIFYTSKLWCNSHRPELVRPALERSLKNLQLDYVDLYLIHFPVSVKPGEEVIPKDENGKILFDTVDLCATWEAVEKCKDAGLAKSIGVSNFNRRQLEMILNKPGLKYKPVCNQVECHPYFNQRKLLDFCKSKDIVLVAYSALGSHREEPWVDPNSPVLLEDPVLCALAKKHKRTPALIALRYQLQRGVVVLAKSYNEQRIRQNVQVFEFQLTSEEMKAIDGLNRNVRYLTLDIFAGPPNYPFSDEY
Description: Inhibition of recombinant AKR1C1 using 1-acenaphthenol as substrate at 10 uM by spectrophotometry. Summed up: (§1)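 Oxidation of 1-acenaphthenol was run with 2.3 mM NAD+ in 100 mM phosphate pH 9.0 containing 0.005% Triton X-114 and 5% DMSO. Substrate/enzyme were 30 µM/0.1 µM for AKR1C1, 60 µM/0.3 µM for AKR1C2 and 100 µM/1.5 µM for AKR1C3. NADH rise was read at 340 nm from initial velocities. […] Mean of two experiments.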

The target of experiment [2] is T2, Aldo-keto reductase family 1 member C2 (Homo sapiens) (UniProt P52895).
T2 sequence (whole entry): T1 sequence (whole entry) with T38V, R47H, L54V, C87S, V151M, R170H, Q172L
In words: Inhibition of recombinant AKR1C2 using 1-acenaphthenol as substrate at 10 uM by spectrophotometry. Summed up:
as §1

Experiment [3] addresses T3, Aldo-keto reductase family 1 member C3 (Homo sapiens) (UniProt P42330).
T3 sequence (whole entry): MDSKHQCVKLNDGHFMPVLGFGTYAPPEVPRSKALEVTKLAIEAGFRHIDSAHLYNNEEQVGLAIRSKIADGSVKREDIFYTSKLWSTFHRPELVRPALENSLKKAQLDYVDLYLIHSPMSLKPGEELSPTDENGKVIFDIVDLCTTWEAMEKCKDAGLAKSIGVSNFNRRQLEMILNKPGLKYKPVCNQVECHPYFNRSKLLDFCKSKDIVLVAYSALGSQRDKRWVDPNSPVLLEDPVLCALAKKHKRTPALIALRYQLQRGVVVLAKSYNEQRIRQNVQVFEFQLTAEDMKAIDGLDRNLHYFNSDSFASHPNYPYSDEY
Description: Inhibition of recombinant AKR1C3 using 1-acenaphthenol as substrate at 10 uM by spectrophotometry. Summed up: as §1

For experiment [4], the target named is T4, Aldo-keto reductase family 1 member C1 (Homo sapiens, UniProt Q04828).
T4 sequence (Q04828 whole entry): T1 sequence (whole entry)
In words: Inhibition of recombinant AKR1C1 using 1-acenaphthenol as substrate by spectrophotometry. An outline of the steps: as §1

For experiment [5], the target named is T5, Aldo-keto reductase family 1 member C2 (Homo sapiens, UniProt P52895).
T5 sequence (P52895 whole entry): T1 sequence (whole entry) with T38V, R47H, L54V, C87S, V151M, R170H, Q172L
Description: Inhibition of recombinant AKR1C2 using 1-acenaphthenol as substrate by spectrophotometry. An outline of the steps: as §1

Experiment [6] deals with T6, Aldo-keto reductase family 1 member C3 (Homo sapiens, UniProt P42330).
T6 sequence (P42330 whole entry): T3 sequence (whole entry)
Description: Inhibition of recombinant AKR1C3 using 1-acenaphthenol as substrate by spectrophotometry. An outline of the steps: as §1

Experiment [7] has as its target T4, Aldo-keto reductase family 1 member C1. Description: Inhibition of recombinant AKR1C1 using S-tetralol as substrate by fluorimetry. An outline of the steps:
(§2)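 Continuous NADP+-dependent oxidation of S-tetralol, read as NADPH fluorescence at 340/460 nm. Buffer was 100 mM phosphate pH 7.0 with 200 µM NADP+ and 4% DMSO. […] Enzyme was 111, 86, 95 and 184 nM respectively. Initial velocities were fitted to give IC50. Mean of two independent experiments.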

Experiment [8] concerns the target T5, Aldo-keto reductase family 1 member C2. Description: Inhibition of recombinant AKR1C2 using S-tetralol as substrate by fluorimetry. Summed up: as §2
The target of experiment [9] is T6, Aldo-keto reductase family 1 member C3. Description: Inhibition of recombinant AKR1C3 using S-tetralol as substrate by fluorimetry. Summed up: as §2
Experiment [10] concerns the target T7, Aldo-keto reductase family 1 member C4 (Homo sapiens, UniProt P17516).
T7 sequence (P17516 whole entry): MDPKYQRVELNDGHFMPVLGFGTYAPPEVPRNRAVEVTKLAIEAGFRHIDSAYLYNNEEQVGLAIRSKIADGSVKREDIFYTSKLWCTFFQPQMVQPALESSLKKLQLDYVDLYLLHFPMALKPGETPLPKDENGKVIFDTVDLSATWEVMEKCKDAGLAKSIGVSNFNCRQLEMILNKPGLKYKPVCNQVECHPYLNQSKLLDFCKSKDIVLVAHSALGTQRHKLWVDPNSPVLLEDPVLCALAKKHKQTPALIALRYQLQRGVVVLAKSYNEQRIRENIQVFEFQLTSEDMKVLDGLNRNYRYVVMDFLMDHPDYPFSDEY
Description: Inhibition of recombinant AKR1C4 using S-tetralol as substrate by fluorimetry. Summed up:
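Continuous NADP+-dependent oxidation of S-tetralol, read as NADPH fluorescence at 340/460 nm. Buffer was 100 mM phosphate pH 7.0 with 200 µM NADP+ and 4% DMSO. Initial velocities were fitted to give IC50. Mean of two independent experiments.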

The species entered for experiment [11] is Homo sapiens. Description: Selectivity ratio of IC50 for AKR1C1 to AKR1C3. An outline of the steps:
(§3)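 Fold selectivity for AKR1C3 was calculated from IC50 values of the secondary assay. That assay followed fluorimetric NADP+-dependent S-tetralol oxidation at pH 7.0, with substrate at each isoform's Km.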

Experiment [12] is filed under the species Homo sapiens. Description: Selectivity ratio of IC50 for AKR1C2 to AKR1C3. An outline of the steps: as §3
The species named for experiment [13] is Homo sapiens. In words: Selectivity ratio of IC50 for AKR1C4 to AKR1C3. Summed up:
as §3

In general, inhibition refers to the drop in the measured response relative to a control, in per cent. As for `Nc1cccc(C(=O)Nc2ccccc2C(=O)O)c1`, the inhibition in experiment [1] was 8%. For the same compound, the inhibition result in [2] and in experiment [3] was “inactive” throughout.
Broadly, the IC50 is the concentration that gives 50% inhibition. Turning to `CCCCOc1cc(C(=O)Nc2ccccc2C(=O)O)ccc1[N+](=O)[O-]`, the inhibition in experiment [1] is 70.8%; in experiment [2] it was 58.3%; in [3], 47.2%. Also, the results for the IC50 in experiment [4], in experiment [5] and in experiment [6] were 3.2 µM, 6.5 µM and 7.5 µM, respectively.
With `COc1cc(NC(=O)c2cccc(O)c2)c(C(=O)O)cc1OC`, the figures for the inhibition in experiment [1], in experiment [2] and in experiment [3] were 11.8%, 29.4% and 70.2%, respectively. In addition, the IC50 in experiment [7] came out at 86.3 µM; in experiment [8], 30 µM; in [9], 2900 nM; in experiment [10] it was 50.9 µM; in experiment [6], 5.2 µM. Further, the figures for the Ratio IC50 in experiment [11], in experiment [12] and in experiment [13] were 30, 10 and 18, respectively.
Take `CCCCOc1cccc(C(=O)Nc2ccc(Br)cc2C(=O)O)c1`: the inhibition in experiment [1] was 65.9%; in [2], 70.5%; in experiment [3] it was 30.4%. Also, the half-inhibitory concentration (IC50) in experiment [4] and in experiment [5] was 4.9 µM in each case.
With `O=C(Nc1ccc(Br)cc1C(=O)O)c1cccc(O)c1`, the figures for the inhibition in [1], in experiment [2] and in experiment [3] were 21.6%, 16.7% and 89.6%, respectively. The IC50 amounted to 100 µM in experiment [7]; 63 µM in experiment [8]; 350 nM in [9]; 30.3 µM in experiment [10]; 1.9 µM in [6]. Moreover, the values for the Ratio IC50 in [11], in experiment [12] and in experiment [13] were 286, 180 and 86, respectively.
For the compound `COc1cc(NC(=O)c2cccc([N+](=O)[O-])c2)c(C(=O)O)cc1OC`, the inhibition in experiment [1] was 22.2%; in experiment [3], 3.5%. In experiment [2], the inhibition result was “inactive”.
Taken in the same sequence, the figures for `O=C(Nc1ccc(Cl)cc1C(=O)O)c1cccc([N+](=O)[O-])c1` were “inactive”, 3.4% and 23.4%.
Taken in the same sequence, the figures for `COc1cc(NC(=O)c2cccc(N)c2)c(C(=O)O)cc1OC` were 18%, 5.6% and 20.2%.
Regarding `O=C(Nc1ccc([N+](=O)[O-])cc1C(=O)O)c1cccc(O)c1`, the results for the inhibition in experiment [1], in experiment [2] and in [3] were 11.8%, 10.4% and 87.9%, respectively. For the same compound, the IC50 was 35.2 µM in experiment [7], 41.6 µM in experiment [8], 840 nM in [9] and 2.6 µM in experiment [6].
`O=C(Nc1ccc(Cl)cc1C(=O)O)c1cccc(O)c1`: the inhibition in experiment [1] was 17.4%; in experiment [2], 6.7%; in [3] it was 77.8%. Moreover, the IC50 was 50.8 µM in [7]; 50.2 µM in experiment [8]; 310 nM in experiment [9]; 20.1 µM in experiment [10]; 2.2 µM in experiment [6]. Further, the Ratio IC50 in [11] is 164; in experiment [12], 162; in experiment [13] it was 65.
As to `O=C(Nc1ccc(O)cc1C(=O)O)c1cccc([N+](=O)[O-])c1`, the inhibition result in experiment [1] was “inactive”. The inhibition in experiment [2] turned out to be 31.6%; in experiment [3], 1.9%.
Turning to `Nc1cccc(C(=O)Nc2ccc(O)cc2C(=O)O)c1`, the inhibition in experiment [1] is 9.7%; in [2], 28.7%; in experiment [3], 5.6%.
Consider `O=C(Nc1ccc(Br)cc1C(=O)O)c1ccc(F)c([N+](=O)[O-])c1`, for which the inhibition in [1] amounted to 53.2%; in experiment [2], 33.6%; in experiment [3] it was 5.6%. In addition, the concentration for half-maximal inhibition (IC50) in experiment [4] was 8.4 µM; in experiment [5] it was 15.6 µM.
For `Cc1cc(Cl)cc(C(=O)O)c1NC(=O)c1cccc([N+](=O)[O-])c1`, the inhibition entry in experiment [1] and in experiment [3] was “inactive” in each case. Further, in experiment [2], the inhibition turned out to be 22.5%.
In the case of `CCOc1cccc(C(=O)Nc2ccc(Br)cc2C(=O)O)c1`, the inhibition in [1] was 31.9%; in experiment [2], 36.8%; in experiment [3], 19.1%. Also, the concentration for half-maximal inhibition (IC50) in experiment [4] is 20.6 µM; in [5] it was 17.1 µM.
On to `O=C(Nc1ccccc1C(=O)O)c1cccc(O)c1`, for which the inhibition result in experiment [1] and in [2] was “inactive” in each case. Moreover, the inhibition in experiment [3] was 42.1%. For the same compound, the IC50 in experiment [7] was more than 100 µM; in experiment [8], 48.1 µM; in experiment [9], 5190 nM; in [6], 12.7 µM. Further, the Ratio IC50 in experiment [11] is more than 19; in experiment [12], 9; in [13] it was more than 19.
